The record followed here is ChEMBL document CHEMBL5325511, “Discovery of N-(4-(Aminomethyl)phenyl)-5-methylpyrimidin-2-amine Derivatives as Potent and Selective JAK2 Inhibitors” (ACS Med Chem Lett, 2023).

The target in data set [1] is T1, Receptor-type tyrosine-protein kinase FLT3 (Homo sapiens, UniProt P36888).
T1 sequence (P36888 whole entry): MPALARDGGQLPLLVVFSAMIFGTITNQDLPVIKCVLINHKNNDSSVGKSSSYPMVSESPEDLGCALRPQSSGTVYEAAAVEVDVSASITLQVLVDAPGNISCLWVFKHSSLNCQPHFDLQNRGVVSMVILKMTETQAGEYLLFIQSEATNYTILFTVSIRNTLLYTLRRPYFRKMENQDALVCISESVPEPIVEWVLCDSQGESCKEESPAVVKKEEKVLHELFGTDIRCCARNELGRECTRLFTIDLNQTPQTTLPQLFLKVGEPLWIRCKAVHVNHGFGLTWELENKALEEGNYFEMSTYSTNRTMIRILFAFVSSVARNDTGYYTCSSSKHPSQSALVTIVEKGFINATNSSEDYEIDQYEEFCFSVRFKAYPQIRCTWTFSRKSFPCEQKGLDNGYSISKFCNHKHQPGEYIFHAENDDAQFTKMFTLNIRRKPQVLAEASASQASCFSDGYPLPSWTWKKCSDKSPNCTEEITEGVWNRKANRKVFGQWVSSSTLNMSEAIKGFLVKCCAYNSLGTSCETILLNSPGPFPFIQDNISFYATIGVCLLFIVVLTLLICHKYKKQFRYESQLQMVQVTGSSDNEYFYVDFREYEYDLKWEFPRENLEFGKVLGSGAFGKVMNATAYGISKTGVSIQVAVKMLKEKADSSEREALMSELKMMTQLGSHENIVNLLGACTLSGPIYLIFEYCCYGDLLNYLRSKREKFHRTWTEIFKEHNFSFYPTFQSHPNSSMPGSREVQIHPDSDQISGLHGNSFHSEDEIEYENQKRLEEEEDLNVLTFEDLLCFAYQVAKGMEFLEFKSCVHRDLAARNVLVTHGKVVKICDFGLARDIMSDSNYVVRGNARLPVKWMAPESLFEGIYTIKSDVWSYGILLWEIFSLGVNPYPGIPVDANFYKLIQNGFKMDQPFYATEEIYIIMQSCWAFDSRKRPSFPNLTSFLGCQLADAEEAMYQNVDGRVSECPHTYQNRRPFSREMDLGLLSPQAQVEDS
As to the kind of experiment: Inhibition of FLT3 in human MOLM-13 cells. It is filed as cell-based. The gist of the method: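 Cell proliferation assay. IC50 is the concentration that inhibits proliferation by 50%, taken from dose–response curves. Mean ± SEM of at least three independent experiments.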

A short description of data set [2]: AUC(0 to t) in Sprague-Dawley rat at 5 mg/kg, po measured upto 24 hrs by LC-MS/MS analysis. To be noted: in vivo. On the set-up: time < 24 hrs, dose 5 mg/kg, route po. It is filed as ADME, organism-based. In a few lines:
(§1)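 Sprague–Dawley rats, n = 5, dosed at 5 mg/kg as a solution in 2% ethanol and 1% Tween 80, pH 5.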

Data set [3] can be described thus: Oral bioavailability in Sprague-Dawley rat at 5 mg/kg measured upto 24 hrs by LC-MS/MS analysis. It is filed as ADME, organism-based. The following applies: in vivo. The gist of the method: (§2)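 Sprague–Dawley rats, n = 5 per group, dosed at 5 mg/kg as a solution in 2% ethanol and 1% Tween 80, pH 5.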
The target in data set [4] is T2, Tyrosine-protein kinase JAK3 (Homo sapiens, UniProt P52333).
T2 sequence (P52333 whole entry): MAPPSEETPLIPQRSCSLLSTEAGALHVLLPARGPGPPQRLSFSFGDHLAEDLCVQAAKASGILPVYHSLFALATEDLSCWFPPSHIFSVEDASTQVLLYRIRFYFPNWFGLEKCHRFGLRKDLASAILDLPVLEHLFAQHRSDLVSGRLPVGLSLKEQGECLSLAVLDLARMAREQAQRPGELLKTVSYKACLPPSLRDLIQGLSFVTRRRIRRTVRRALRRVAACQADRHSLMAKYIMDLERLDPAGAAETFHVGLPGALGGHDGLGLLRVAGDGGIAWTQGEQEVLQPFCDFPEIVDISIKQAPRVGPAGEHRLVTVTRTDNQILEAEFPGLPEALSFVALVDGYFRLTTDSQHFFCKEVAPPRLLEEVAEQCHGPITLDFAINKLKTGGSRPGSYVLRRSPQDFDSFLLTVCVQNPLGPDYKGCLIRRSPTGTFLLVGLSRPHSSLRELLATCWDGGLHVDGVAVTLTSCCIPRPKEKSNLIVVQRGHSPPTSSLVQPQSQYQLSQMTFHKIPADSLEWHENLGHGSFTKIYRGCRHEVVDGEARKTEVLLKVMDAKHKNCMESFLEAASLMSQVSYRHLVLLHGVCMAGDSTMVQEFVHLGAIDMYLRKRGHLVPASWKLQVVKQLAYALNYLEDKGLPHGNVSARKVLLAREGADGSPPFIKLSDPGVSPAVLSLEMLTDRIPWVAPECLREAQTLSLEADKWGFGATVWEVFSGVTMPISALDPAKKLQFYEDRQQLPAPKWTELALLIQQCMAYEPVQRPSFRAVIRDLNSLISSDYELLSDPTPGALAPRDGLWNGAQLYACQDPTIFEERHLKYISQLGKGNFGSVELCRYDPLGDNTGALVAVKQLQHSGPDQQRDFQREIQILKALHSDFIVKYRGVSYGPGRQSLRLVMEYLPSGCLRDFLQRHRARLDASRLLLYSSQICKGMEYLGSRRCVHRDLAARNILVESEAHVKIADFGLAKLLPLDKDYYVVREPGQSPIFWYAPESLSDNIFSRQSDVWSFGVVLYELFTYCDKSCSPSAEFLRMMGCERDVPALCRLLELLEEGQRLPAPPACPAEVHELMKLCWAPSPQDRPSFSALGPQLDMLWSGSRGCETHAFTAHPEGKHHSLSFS
The data set is described as follows: Inhibition of JAK3 (unknown origin) in presence of Mg/ATP mixture by [gamma p33]-ATP based radiometric assay.

In data set [5] the test system is BaF3. The data set is described as follows: Inhibition of JAK2/STAT signaling pathway in mouse BaF3 cells harbouring JAK2 V617F mutant assessed as reduction in JAK2 phosphorylation by Western blot analysis. The following applies: dose 10-1000 nM. It counts as cell-based. The gist of the method:
(§3)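 Ba/F3 JAK2V617F cells treated with compound at increasing concentrations. Phosphorylation levels of JAK2, STAT3, STAT5 and AKT assessed by Western blot.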

Data set [6] can be described thus: Tmax in Sprague-Dawley rat at 5 mg/kg, po measured upto 24 hrs by LC-MS/MS analysis. It is filed as ADME, organism-based. To be noted: in vivo, po, 5 mg/kg, 24 h. In a few lines:
as §2

Data set [7] has as its target Tyrosine-protein kinase JAK2 (Homo sapiens, UniProt O60674). The data set is described as follows: Inhibition of JAK2 (unknown origin) in presence of Mg/ATP mixture by [gamma p33]-ATP based radiometric assay. In a few lines:
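IC50 values determined by Eurofins Discovery.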

For data set [8], the system named is BaF3. As to the kind of experiment: Inhibition of JAK2/STAT signaling pathway in mouse BaF3 cells harbouring JAK2 V617F mutant assessed as reduction in STAT5 phosphorylation by Western blot analysis. It counts as cell-based. The following applies: dose 10-1000 nM. The gist of the method:
as §3

Data set [9] concerns BaF3. The data set is described as follows: Inhibition of JAK2/STAT signaling pathway in mouse BaF3 cells harbouring JAK2 V617F mutant assessed as reduction in AKT phosphorylation at 10 to 1000 nM by Western blot analysis. It is filed as cell-based. The following applies: dose 10-1000 nM. The gist of the method: as §3
(In general: Immunoblotting shows a protein as a band on a membrane.)

Data set [10] is described as follows: Cmax in Sprague-Dawley rat at 5 mg/kg, po measured upto 24 hrs by LC-MS/MS analysis. Set-up: dose 5 mg/kg, time < 24 hrs, route po. It counts as ADME, organism-based. The following applies: in vivo, 24 h. In a few lines:
as §1

Molecules are shown by their SMILES. Active and inactive are the calls of the source. No cut-off for these calls is given here.

Tyrosine-protein kinase JAK2, sequence (O60674 whole entry): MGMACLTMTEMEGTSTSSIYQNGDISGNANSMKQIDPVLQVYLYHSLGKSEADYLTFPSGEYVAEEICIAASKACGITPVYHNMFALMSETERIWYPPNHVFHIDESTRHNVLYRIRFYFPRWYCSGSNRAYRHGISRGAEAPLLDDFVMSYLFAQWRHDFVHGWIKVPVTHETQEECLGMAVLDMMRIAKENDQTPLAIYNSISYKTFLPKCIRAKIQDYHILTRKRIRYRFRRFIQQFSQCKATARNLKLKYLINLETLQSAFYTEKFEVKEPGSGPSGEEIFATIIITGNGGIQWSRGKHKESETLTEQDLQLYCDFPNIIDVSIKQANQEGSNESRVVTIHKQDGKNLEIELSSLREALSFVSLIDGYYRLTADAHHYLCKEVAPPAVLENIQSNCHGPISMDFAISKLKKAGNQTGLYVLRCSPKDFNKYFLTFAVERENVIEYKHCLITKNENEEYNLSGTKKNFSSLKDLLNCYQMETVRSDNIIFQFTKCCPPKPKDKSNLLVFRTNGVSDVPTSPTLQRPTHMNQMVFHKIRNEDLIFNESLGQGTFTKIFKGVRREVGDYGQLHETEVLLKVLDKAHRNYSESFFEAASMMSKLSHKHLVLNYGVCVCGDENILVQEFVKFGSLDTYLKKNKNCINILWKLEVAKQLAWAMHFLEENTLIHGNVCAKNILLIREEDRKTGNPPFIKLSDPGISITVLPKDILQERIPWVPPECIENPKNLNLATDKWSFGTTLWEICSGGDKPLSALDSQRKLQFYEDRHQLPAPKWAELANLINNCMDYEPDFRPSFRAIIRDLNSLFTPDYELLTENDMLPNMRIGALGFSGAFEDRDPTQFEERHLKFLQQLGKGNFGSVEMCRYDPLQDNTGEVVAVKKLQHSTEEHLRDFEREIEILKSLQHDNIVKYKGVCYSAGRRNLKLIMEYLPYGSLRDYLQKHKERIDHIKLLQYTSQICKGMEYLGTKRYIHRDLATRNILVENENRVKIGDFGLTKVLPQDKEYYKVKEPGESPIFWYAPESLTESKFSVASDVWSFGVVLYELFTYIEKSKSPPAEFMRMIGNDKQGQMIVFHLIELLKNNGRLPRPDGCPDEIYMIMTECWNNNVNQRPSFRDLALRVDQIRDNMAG

`C=CS(=O)(=O)NCc1ccc(Nc2ncc(C)c(-c3cnn(C(C)C)c3)n2)cc1`: the IC50 (commonly the concentration that inhibits the measured activity by half) turned out to be 583 nM in data set [1], 273 nM in data set [4] and 5 nM in [7]. The same molecule registered an AUCt in data set [2] of 3517.9 ng·h/mL. For the same molecule, the bioavailability – broadly, the share of a dose that reaches the circulation, judged against a reference dose that is usually intravenous – in [3] was determined as 41.1%. For the same molecule, the inhibition result in the data set with BaF3 [5] and in the data set with BaF3 [8] was “Dose-Dependent Effect” each time. Moreover, the time to peak (Tmax) (usually the time at which the peak concentration occurs) in data set [6] was 1.4 h. The inhibition entry in the data set with BaF3 [9] was “Active”. The Cmax (commonly the maximum level reached in the sampled fluid or tissue) in data set [10] was 121.4 ng/mL.
